According to ChEMBL document CHEMBL1649225, “Artemisone and artemiside control acute and reactivated toxoplasmosis in a murine model” (Antimicrob Agents Chemother, 2009):
Active and inactive are the calls of the source. The calls are words filed in the database; no cut-off is given here.

Key:
Toxoplasma gondii [1] = assay: Antiparasitic activity against Toxoplasma gondii PRU-Luc-GFP type 2 infected in CD1 mouse acute toxoplasmosis model assessed as mouse survival at 10 mg/kg, sc administered once daily for 8 days measured after 25 days post-infection; format: functional; details: PRU-Luc-GFP type 2, sc, route subcutaneous
In short: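 Female CD1 outbred mice, 8–10 weeks old, infected i.p. with 10⁶ PRU-Luc-GFP type II tachyzoites in 0.2 ml PBS. Compounds given s.c. at 10 mg/kg daily for 8 days. Survival followed for 25 days; three experiments combined, n = 3 or 4 per group.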

Toxoplasma gondii [2] = assay: Antiparasitic activity against Toxoplasma gondii RH infected in human foreskin fibroblasts monolayer after 72 hrs by bacterial beta-galactosidase reporter gene assay; format: functional, organism-based
In short: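 RH clone 2F expressing bacterial β-galactosidase, grown as tachyzoites in HFF monolayers in DMEM with 10% FBS. Compounds from DMSO stocks stored at −80°C in single-use aliquots. Tested at 0.010–1.0 μM for 72 h at 37°C. Medium then removed and β-galactosidase activity read at 570 nm.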

[3] = Partition coefficient, log P of the compound; format: physicochemical; details: octanol/water
Toxoplasma gondii [4] = assay: (§1) Antiparasitic activity against Toxoplasma gondii PRU-Luc-GFP type 2 infected in CD1 mouse acute toxoplasmosis model assessed as decrease in parasite burden at 10 mg/kg, sc administered once daily for 8 days measured after 25 days post-infection by luciferase reporter gene based assay; format: functional, organism-based; parameters: dose 10 mg/kg
In short: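 Female CD1 mice, 8–10 weeks old, infected i.p. with 10⁶ PRU-Luc-GFP tachyzoites. Dosed s.c. at 10 mg/kg daily for 8 days. Imaged every 2 days over 25 days under mild isoflurane anesthesia after i.p. firefly luciferin D at […]. Output in relative light units as a relative index of infection severity. Four repeats, n = 3 or 4 per group; one representative experiment shown.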

Toxoplasma gondii [5] = assay: (§2) Antiparasitic activity against Toxoplasma gondii PRU-Luc-GFP type 2 infected in 400 mg/kg sulfadiazine-pretreated INFgamma-deficient C57BL/6 mouse reactivated toxoplasmosis model assessed as mouse survival at 10 mg/kg, sc at once daily for 8 days administered 2 days after sulfadiazine discontinuation measured on day 25 post infection after compound withdrawal; format: functional, organism-based
In short: (§3)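 Female IFN-γ−/− mice on C57BL/6 background, 8–10 weeks old, kept specific pathogen-free. Infected orally with 20 PRU-Luc-GFP tissue cysts taken from brains of chronically infected wild-type mice. Sulfadiazine in drinking water for 3 weeks from day 2. Compounds given s.c. at 10 mg/kg daily for 8 days, starting 2 days after sulfadiazine stopped. Survival monitored; three experiments combined, n = 3–5 per group.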

Toxoplasma gondii [6] = assay: as §2, with “18” for “25”; format: functional, organism-based; in short: as §3
Toxoplasma gondii [7] = assay: as §2, with “discontinuation” for “discontinuation measured on day 25 post infection after compound withdrawal”; format: functional; in short: as §3
HFF = assay: Cytotoxicity against HFF; format: cell-based; details: human
Toxoplasma gondii [8] = assay: as §1, with “parasite-induced cyst formation in mouse brain” for “parasite burden”; format: functional, organism-based; parameters: dose 10 mg/kg
In short: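 Female CD1 mice, 8–10 weeks old, infected i.p. with 10⁶ PRU-Luc-GFP tachyzoites and dosed s.c. at 10 mg/kg daily for 8 days. At 25 days post-infection, brains were homogenized in 1.0 ml PBS, pH 7.2. Cysts counted by bright-field or phase-contrast microscopy at ×40 in four 20-μl aliquots and total cysts per brain estimated. Three experiments combined, n = 2 per group.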

[9] = Partition coefficient, log P of the compound at pH 2; format: physicochemical; details: octanol/water

## C[C@H]1[C@H](N2CCS(=O)(=O)CC2)O[C@@H]2O[C@@]3(C)CC[C@H]4[C@H](C)CC[C@@H]1[C@@]24OO3 [ARTEMIFONE]
Toxoplasma gondii [1]
  survival at 10 mg/kg: 50%
Toxoplasma gondii [2]
  EC50: 120 nM
  EC90: 176 nM
[3]
  logP: 2.49
Toxoplasma gondii [4]
  Activity: Active
Toxoplasma gondii [5]
  Activity: inactive
Toxoplasma gondii [6]
  Activity: inactive
Toxoplasma gondii [7]
  Survival: 60%
HFF
  Activity: Non-toxic

## C[C@@H]1CC[C@H]2[C@@H](C)C(=O)O[C@@H]3O[C@@]4(C)CC[C@@H]1[C@]32OO4 [ARTEMISININ]
[3]
  logP: 2.94
Toxoplasma gondii [4]
  Activity: inactive
Toxoplasma gondii [8]
  Activity: inactive

## C[C@H]1[C@H](OC(=O)CCC(=O)O)O[C@@H]2O[C@@]3(C)CC[C@H]4[C@H](C)CC[C@@H]1[C@@]24OO3 [ARTESUNATE]
[9]
  logP: 2.77
Toxoplasma gondii [2]
  EC50: 213 nM
  EC90: 368 nM
HFF
  Activity: Non-toxic

## C[C@@H]1CC[C@H]2[C@@H](C)C(c3ccc(F)cc3)O[C@@H]3O[C@@]4(C)CC[C@@H]1[C@]32OO4 (some centres not stated)
Toxoplasma gondii [2]
  EC50: 182 nM
  EC90: 271 nM
[3]
  logP: 5.18
HFF
  Activity: Non-toxic

## C[C@H]1[C@H](N2CCN(Cc3ccccc3)CC2)O[C@@H]2O[C@@]3(C)CC[C@H]4[C@H](C)CC[C@@H]1[C@@]24OO3
Toxoplasma gondii [2]
  EC50: 213 nM
  EC90: 339 nM
[3]
  logP: 5.62
HFF
  Activity: Non-toxic

## C[C@H]1[C@H](N2CCSCC2)O[C@@H]2O[C@@]3(C)CC[C@H]4[C@H](C)CC[C@@H]1[C@@]24OO3 [ARTEMISIDE]
Toxoplasma gondii [1]
  survival at 10 mg/kg: 60%
Toxoplasma gondii [2]
  EC50: 108 nM
  EC90: 167 nM
[3]
  logP: 4.97
Toxoplasma gondii [4]
  Activity: Active
Toxoplasma gondii [8]
  Activity: Active
Toxoplasma gondii [5]
  Activity: inactive
Toxoplasma gondii [6]
  Activity: inactive
Toxoplasma gondii [7]
  Survival: 80%
HFF
  Activity: Non-toxic

## C[C@H]1[C@H](N2CCN(c3ncccn3)CC2)O[C@@H]2O[C@@]3(C)CC[C@H]4[C@H](C)CC[C@@H]1[C@@]24OO3
Toxoplasma gondii [2]
  EC50: 156 nM
  EC90: 263 nM
[3]
  logP: 4.78
HFF
  Activity: Non-toxic

## C[C@H]1[C@H](NS(N)(=O)=O)O[C@@H]2O[C@@]3(C)CC[C@H]4[C@H](C)CC[C@@H]1[C@@]24OO3
Toxoplasma gondii [2]
  EC50: 158 nM
  EC90: 235 nM
[3]
  logP: 3.36
HFF
  Activity: Non-toxic
